Assay results published in ChEMBL document CHEMBL1148471, “Synthesis of mono- and bisdihydrodipyridopyrazines and assessment of their DNA binding and cytotoxic properties” (J Med Chem, 2004).
Each block holds one molecule with its values, some of them ahead of it. Activity calls are given as the source filed them. The calls are words filed in the database; no cut-off is given here.

Columns and labels:
L1210 [1] = experiment: Percentage of L1210 cell line in S-phase of cell cycle at 100 uM; type: functional, Mus musculus
Summary of the method: (§1)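 L1210 cells (2.5 × 10^5 cells/mL) incubated 21 h with compound at the stated concentration. Cells fixed in 70% ethanol, then stained 30 min at 20 °C in PBS with 100 µg/mL RNase and 25 µg/mL propidium iodide. Flow cytometry on 10^4 cells per sample, 488 nm excitation, 615 nm long-pass emission. Output is the percentage of cells in each cycle phase.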

L1210 [2] = experiment: Percentage of L1210 cell line in G2M-phase of cell cycle at 100 uM; type: functional, Mus musculus; summary of the method: as §1
L1210 [3] = experiment: Inhibitory concentration against L1210 murine leukemia cell line; type: functional, cell-based; settings: Mus musculus
Summary of the method: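 L1210 cells grown in RPMI 1640 with 10% fetal calf serum, 2 mM L-glutamine, penicillin/streptomycin and 10 mM HEPES (pH 7.4). Cells exposed 48 h to graded concentrations (nine serial dilutions, triplicate). Viability read by microculture tetrazolium assay. IC50 = concentration reducing optical density by 50% versus untreated controls.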

L1210 [4] = experiment: Percentage of L1210 cell line in G1-phase of cell cycle at 25 uM; type: functional, Mus musculus; summary of the method: as §1
L1210 [5] = experiment: Percentage of L1210 cell line in G2M-phase of cell cycle at 1 uM; type: functional, Mus musculus; summary of the method: as §1
L1210 [6] = experiment: Percentage of L1210 cell line in S-phase of cell cycle at 100 uM; NS = no specific effect (toxic at 5 uM); type: functional, cell-based; settings: Mus musculus; summary of the method: as §1
L1210 [7] = experiment: Percentage of L1210 cell line in S-phase of cell cycle at 100 uM; NS = no specific effect (toxic at 2 uM); type: functional, cell-based; settings: Mus musculus; summary of the method: as §1
L1210 [8] = experiment: Percentage of L1210 cell line in 8 N-phase of cell cycle at 1 uM; type: functional, Mus musculus; summary of the method: as §1
L1210 [9] = experiment: Percentage of L1210 cell line in 8 N-phase of cell cycle at 0.5 uM; type: functional, Mus musculus; summary of the method: as §1
L1210 [10] = experiment: Percentage of L1210 cell line in G2M-phase of cell cycle at 0.5 uM; type: functional, Mus musculus; summary of the method: as §1
L1210 [11] = experiment: Percentage of L1210 cell line in G2M-phase of cell cycle at 10 uM; type: functional, Mus musculus; summary of the method: as §1
L1210 [12] = experiment: Percentage of L1210 cell line in G2M-phase of cell cycle at 5 uM; type: functional, Mus musculus; summary of the method: as §1
L1210 [13] = experiment: Percentage of L1210 cell line in S-phase of cell cycle at 100 uM; NS = no specific effect (toxic at 10 uM); type: functional, cell-based; settings: Mus musculus; summary of the method: as §1
L1210 [14] = experiment: Percentage of L1210 cell line in 8 N-phase of cell cycle at 5 uM; type: functional, Mus musculus; summary of the method: as §1
L1210 [15] = experiment: Percentage of L1210 cell line in G2M-phase of cell cycle at 25 uM; type: functional, Mus musculus; summary of the method: as §1
L1210 [16] = experiment: Percentage of L1210 cell line in G2M-phase of cell cycle at 50 uM; type: functional, Mus musculus; summary of the method: as §1
L1210 [17] = experiment: Percentage of L1210 cell line in G2M-phase of cell cycle at 20 uM; type: functional, Mus musculus; summary of the method: as §1
L1210 [18] = experiment: Toxicity of compound was tested at 25 uM;Toxic; type: cell-based; settings: mouse, l1210, 25 µM
L1210 [19] = experiment: Percentage of L1210 cell line in 8 N-phase of cell cycle at 1 uM; Toxic; type: toxicity, cell-based; settings: mouse, l1210, 1 µM; summary of the method: as §1
L1210 [20] = experiment: Percentage of L1210 cell line in G2M-phase of cell cycle at 2 uM; type: functional, Mus musculus; summary of the method: as §1
L1210 [21] = experiment: Percentage of L1210 cell line in 8 N-phase of cell cycle at 10 uM; type: functional, Mus musculus; summary of the method: as §1

Compound: CN1c2cccnc2N(C)c2ncccc21
- Activity (L1210 [1]): 49%
- Activity (L1210 [2]): 34%
- IC50 (L1210 [3]): 34 µM

Compound: CN(C)CCNCc1ccc2c(n1)N(C)c1cccnc1N2C
- Activity (L1210 [4]): 55%
- IC50 (L1210 [3]): 26.7 µM

Compound: CN(C)CCCN(C)Cc1ccc2c(n1)N(C)c1ncccc1N2C
- IC50 (L1210 [3]): 11.5 µM

Compound: CN1c2ccc(CNCCCCCCCNCc3ccc4c(n3)N(C)c3cccnc3N4C)nc2N(C)c2cccnc21
- Activity (L1210 [7]): inactive
- IC50 (L1210 [3]): 0.5 µM

Compound: CN1c2cccnc2N(C)c2cccnc21
- Activity (L1210 [1]): 51%
- IC50 (L1210 [3]): 31.1 µM

Compound: CN(C)CCCCNCc1ccc2c(n1)N(C)c1ncccc1N2C
- Activity (L1210 [9]): 32%
- IC50 (L1210 [3]): 0.14 µM
- Activity (L1210 [10]): 54%

Compound: CN(C)CCCNC(=O)c1ccc2c(n1)N(C)c1ncccc1N2C
- Activity (L1210 [11]): 67%
- IC50 (L1210 [3]): 1.7 µM

Compound: CN1c2ccc(CNCCCNCc3ccc4c(n3)N(C)c3cccnc3N4C)nc2N(C)c2cccnc21
- IC50 (L1210 [3]): 4 µM
- Activity (L1210 [13]): inactive

Compound: CN(C)CCCNCc1ccc2c(n1)N(C)c1cccnc1N2C
- IC50 (L1210 [3]): 9.2 µM
- Activity (L1210 [15]): 39%

Compound: CN1c2ccc(C=O)nc2N(C)c2cccnc21
- Activity (L1210 [16]): 90%
- IC50 (L1210 [3]): 21.6 µM

Compound: CN(C)CCCCCNCc1ccc2c(n1)N(C)c1ncccc1N2C
- Activity (L1210 [18]): Toxic
- IC50 (L1210 [3]): 0.5 µM

Compound: CN1c2cccnc2N(C)c2nc(CNCCCN)ccc21
- Activity (L1210 [5]): 65%
- IC50 (L1210 [3]): 0.14 µM
- Activity (L1210 [19]): Toxic

Compound: CN(C)CCNCc1ccc2c(n1)N(C)c1ncccc1N2C
- Activity (L1210 [21]): 4%
- Activity (L1210 [11]): 47%
- IC50 (L1210 [3]): 11.3 µM

Compound: CN(CCCNCc1ccc2c(n1)N(C)c1cccnc1N2C)CCCNCc1ccc2c(n1)N(C)c1cccnc1N2C
- IC50 (L1210 [3]): 3.5 µM
- Activity (L1210 [13]): inactive

Compound: CN(C)CCCNCc1ccc2c(n1)N(C)c1ncccc1N2C
- Activity (L1210 [5]): 66%
- Activity (L1210 [8]): 14%
- IC50 (L1210 [3]): 0.17 µM

Compound: CN1c2cccnc2N(C)c2nc(C=O)ccc21
- IC50 (L1210 [3]): 20 µM

Compound: CN(C)CCC(=O)NCc1ccc2c(n1)N(C)c1ncccc1N2C
- IC50 (L1210 [3]): 21.1 µM

Further lines, with some results ahead:

- IC50 (L1210 [3]): 0.43 µM
Compound: CN1c2cccnc2N(C)c2nc(CNCCCNCc3ccc4c(n3)N(C)c3ncccc3N4C)ccc21
- Activity (L1210 [5]): 68%

- IC50 (L1210 [3]): 0.71 µM
Compound: CN1c2cccnc2N(C)c2nc(CNCCCCCCCNCc3ccc4c(n3)N(C)c3ncccc3N4C)ccc21
- Activity (L1210 [6]): inactive

- IC50 (L1210 [3]): 1.7 µM
Compound: CN1c2cccnc2N(C)c2nc(CNCCCCNCc3ccc4c(n3)N(C)c3ncccc3N4C)ccc21
- Activity (L1210 [6]; in the assay text read “at 5 uM” for “at 100 uM”): inactive

- IC50 (L1210 [3]): 0.36 µM
Compound: CN1c2cccnc2N(C)c2nc(CNCCCNCCCNCc3ccc4c(n3)N(C)c3ncccc3N4C)ccc21
- Activity (L1210 [5]): 65%
- Activity (L1210 [8]): 18%

- IC50 (L1210 [3]): 0.71 µM
Compound: CN1c2cccnc2N(C)c2nc(CNCCCNCCCCNCCCNCc3ccc4c(n3)N(C)c3ncccc3N4C)ccc21
- Activity (L1210 [12]): 72%

- IC50 (L1210 [3]): 0.68 µM
Compound: CN1c2cccnc2N(C)c2nc(CNCCCOCCCNCc3ccc4c(n3)N(C)c3ncccc3N4C)ccc21
- Activity (L1210 [14]): 18%
- Activity (L1210 [12]): 78%

- IC50 (L1210 [3]): 4.1 µM
Compound: CN1c2cccnc2N(C)c2nc(CNCCNCCNCCNCc3ccc4c(n3)N(C)c3ncccc3N4C)ccc21
- Activity (L1210 [17]): 70%

- IC50 (L1210 [3]): 0.48 µM
Compound: CN1c2cccnc2N(C)c2nc(CNCCCNCc3ccc4c(n3)N(C)c3cccnc3N4C)ccc21
- Activity (L1210 [20]): 66%

- IC50 (L1210 [3]): 2.7 µM
Compound: CN1c2cccnc2N(C)c2nc(CNCCNCc3ccc4c(n3)N(C)c3ncccc3N4C)ccc21
- Activity (L1210 [11]): 79%
